Results of several laboratories.
Each line is one published result; the experiments were not run side by side.
CHRM3: Muscarinic acetylcholine receptor M3 (CHRM3, Homo sapiens, UniProt P20309)
PTGS2: Prostaglandin G/H synthase 2 (PTGS2, Homo sapiens, UniProt P35354)
TMEM97: Sigma intracellular receptor 2 (TMEM97, Homo sapiens, UniProt Q5BJF2)

| SMILES | target | effect on | action | method | setting | measurement | value |
| --- | --- | --- | --- | --- | --- | --- | --- |
| Clc1cccc(N2CCNCC2)c1Cl | CHRM3 | ligand displacement |  | radioligand | cell membranes | Ki | 25.1 µM |
| CN1C(=O)C(=Cc2cn(-c3nc(Cl)nc(N4CCOCC4)n3)c3ccccc23)C(=O)N(C)C1=O | PTGS2 | enzyme activity | inhibitor |  |  | IC50 | 0.1 µM |
| CCCCCCCCCCCCNCCCc1ccc([N+](=O)[O-])cc1 | CHRM3 | ligand displacement |  | radioligand |  | Ki | 3.3 µM |
| CN1CC[C@@]23CCCC[C@@H]2[C@@H]1Cc1ccc(O)cc13 | TMEM97 | ligand displacement |  | radioligand |  | Ki | 2.94 µM |
| C[C@@H]1NC(=O)[C@H](CC(N)=O)NC(=O)[C@H](Cc2ccccc2)NC(=O)[C@@H]2Cc3ccccc3CN2C(=O)[C@H](CCCNC(=N)N)NC(=O)[C@@H]2CCCN2C(=O)[C@H]2CCCN2C(=O)[C@H](Cc2ccccc2)NC1=O | Melanocyte-stimulating hormone receptor (Mc1r, Mus musculus, UniProt Q01727) | reporter gene | agonist |  |  | EC50 | > 100 µM |
| O=c1[nH]c2ccccc2n1CCCN1CCC(n2c(=O)[nH]c3cc(Cl)ccc32)CC1 | Alpha-1D adrenergic receptor (ADRA1D, Homo sapiens, UniProt P25100) | cell-free assay |  |  |  | Ki | 0.71 µM |
| CN1C(=O)C(=Cc2cn(-c3nc(N4CCCC4)nc(N4CCOCC4)n3)c3ccccc23)C(=O)N(C)C1=O | PTGS2 | enzyme activity | inhibitor |  |  | IC50 | 6 µM |
| CN[C@@H](C)[C@@H](O)c1ccccc1 | TMEM97 | ligand displacement |  | radioligand |  | Ki | > 10 µM |
